High-throughput results (PubChem)
TRPC4 PAM: positive allosteric modulators of TRPC4, primary screen, cell-based, mouse TRPC4beta, HEK293 mu-opioid, Fluo-4 calcium. DAMGO EC20, Fluo-4 Ca2+ flux; active compounds read high. B-score at 10 µM. 0.42% of 310,000 active. AID 2227, 2009;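 active = B-score of calcium response area above 5 SD of library B-scores, with initial fluorescence ratio within 5 SD of library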;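 note: B-score of integrated fluorescence ratio over time as area under calcium response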
Target sequence (Q9QUQ5 whole entry, looked up): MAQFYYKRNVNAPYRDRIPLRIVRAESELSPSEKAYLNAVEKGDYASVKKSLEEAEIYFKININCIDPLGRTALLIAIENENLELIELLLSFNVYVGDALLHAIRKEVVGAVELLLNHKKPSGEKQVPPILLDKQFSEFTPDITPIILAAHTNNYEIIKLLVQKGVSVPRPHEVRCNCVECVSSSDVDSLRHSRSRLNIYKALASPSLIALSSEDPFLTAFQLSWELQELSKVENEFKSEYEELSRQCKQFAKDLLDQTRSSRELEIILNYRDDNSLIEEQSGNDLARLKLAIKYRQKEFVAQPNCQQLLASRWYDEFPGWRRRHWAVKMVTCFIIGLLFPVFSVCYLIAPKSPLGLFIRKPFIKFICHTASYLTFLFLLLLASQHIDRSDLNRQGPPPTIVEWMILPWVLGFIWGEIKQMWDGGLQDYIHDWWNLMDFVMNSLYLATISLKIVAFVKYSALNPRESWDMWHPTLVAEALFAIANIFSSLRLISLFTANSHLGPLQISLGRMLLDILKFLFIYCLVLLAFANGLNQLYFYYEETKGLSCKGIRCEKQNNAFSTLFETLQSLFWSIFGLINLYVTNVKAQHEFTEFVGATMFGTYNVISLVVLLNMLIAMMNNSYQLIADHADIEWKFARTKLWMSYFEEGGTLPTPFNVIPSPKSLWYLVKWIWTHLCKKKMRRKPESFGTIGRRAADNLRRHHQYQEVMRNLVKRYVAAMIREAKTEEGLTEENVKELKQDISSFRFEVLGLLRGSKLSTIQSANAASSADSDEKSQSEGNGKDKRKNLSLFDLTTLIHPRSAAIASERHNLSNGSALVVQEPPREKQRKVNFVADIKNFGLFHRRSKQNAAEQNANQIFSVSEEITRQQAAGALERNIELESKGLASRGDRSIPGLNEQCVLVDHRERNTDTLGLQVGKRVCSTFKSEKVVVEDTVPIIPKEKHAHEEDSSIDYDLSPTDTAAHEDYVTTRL
TRPC6 act: mouse TRPC6 channel activators, primary screen, cell-based, HEK293, membrane potential dye. Short transient receptor potential channel 6 (Mus musculus), Q61143. HEK293-TRPC6 membrane potential dye fluorescence; active compounds read high. 0.13% of 310,000 active. AID 2550, 2010. B-score at 10 µM;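 active = B-score of the integrated fluorescence ratio above library mean plus 3 SD, and starting fluorescence ratio within library mean plus 5 SD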;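 note: higher score means more depolarization so channel activation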
TRPC4 agonist: activators of mouse TRPC4 channel, primary screen, Fluo4 calcium, HEK293 TRPC4beta/mu-opioid cells; Short transient receptor potential channel 4 (Mus musculus), Q9QUQ5; Fluo4 calcium fluorescence; active compounds read high; B-score at 10 µM; 0.49% of 310,000 active;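 active = B-score above 5 SD of library B-scores, and initial fluorescence ratio not above library mean plus 5 SD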;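 note: positive B-score marks a calcium rise read as TRPC4 activation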
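Assay system: HEK293 stable line with TRPC4beta plus mu-opioid receptor; schedule: 45 min room-temperature Fluo4 loading, 110 s read; technique: kinetic Fluo4 calcium fluorescence; evaluation: integrated baseline-normalised fluorescence ratio, converted to per-well B score; controls: buffer (low) and maximal DAMGO (high)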
Kir21 block: inhibitors of mouse Kir2.1 inward-rectifier potassium channel; Inward rectifier potassium channel 2 (Mus musculus), P35561; HEK293-Kir2.1, FluxOR thallium flux fluorescence; active compounds read low; B-score at 10 µM; 0.85% of 310,000 active; AID 1672, 2009;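 active = fluorescence ratio B-score at or below minus 3 SD of library scores, with starting-brightness B-score within 2 SD, cut at about -4.2 in these data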;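 note: channel flux triggered by added potassium and thallium sulfate stimulus; B-score of peak minus minimum fluorescence over baseline after thallium stimulus; more negative B-score means stronger Kir2.1 block with less thallium influx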
TRPC6 inhibitor: mouse TRPC6 channel inhibitors, primary screen, cell-based, HEK293, membrane potential dye. B-score at 10 µM. ACh-evoked depolarization; active compounds read low. Short transient receptor potential channel 6 (Mus musculus), Q61143. 1.1% of 310,000 active;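 active = B-score under library mean minus 3 SD, initial fluorescence not abnormally high, positive integrated signal ratio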;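 note: B-score derived from integrated fluorescence ratio over the kinetic read; more negative B-score means stronger inhibition of depolarization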
TRPC4 inh: inhibitors of mouse TRPC4 channel, primary screen, Fluo4 calcium, HEK293 TRPC4beta/mu-opioid cells | Short transient receptor potential channel 4 (Mus musculus), Q9QUQ5 | DAMGO-evoked Fluo4 calcium flux; active compounds read low | B-score at 10 µM | 0.39% of 300,000 active | AID 2247, 2010;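 active = B-score over 3 SD under the library average, no early fluorescence shift, positive overall ratio signal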
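material = TRPC4beta/mu-opioid receptor HEK293 cell line | probe or stimulus = sequential submaximal and maximal DAMGO stimulation | compound dosing = one concentration per compound | measured by = Fluo4 Ca2+ flux fluorescence | evaluation = integrated fluorescence ratio relative to baseline, converted to per-well B score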
TRPC4 sel inh 2: second check of whether TRPC6 inhibitors also affect mouse TRPC4; inhibition, % at 10 µM; HEK293 TRPC4/MOR, membrane potential dye fluorescence; channel activated by saturating DAMGO dose; AID 2776; shares compounds with TRPC6 inhibitor; 42% of 920 active;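 active = compounds whose fluorescence signal differed from control wells by over 3 SD, either direction, in both duplicate plates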
TRPC4 spec: mouse TRPC4 modulation by TRPC6 hits, confirmation, selectivity assay for TRPC6 inhibitor project, cell-based, HEK293 TRPC4/mu-opioid, membrane potential dye | shares compounds with TRPC6 inhibitor | membrane potential fluorescence | activity change, negative = inhibition, % at 10 µM | 61% of 920 active | AID 2777, 2010;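 active = rise or fall in signal beyond 3 SD of buffer-only wells in both replicate plates, either sign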;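 note: integrated kinetic ratio of fluorescence range over baseline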
HEK293 MPD ctr 2-1: nonspecific membrane potential effects, parental HEK293, confirmation, counter-screen for TRPC6 inhibitor project, cell-based, second counter screen; shares compounds with TRPC6 inhibitor; parental HEK293 membrane potential dye fluorescence; maximal acetylcholine challenge after compound addition; signal change vs control, % at 10 µM; 31% of 920 active; AID 2779, 2010;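 active = membrane potential signal moving either way by over 3 SD of the maximum-effect control, in both duplicate plates, meaning non-specific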
HEK293 MPD ctr-1: membrane potential modulation in parental HEK293, confirmation, counter-screen for TRPC6 inhibitor project, cell-based | parental HEK293 membrane potential dye fluorescence | 60% of 920 active | membrane potential signal change, % at 10 µM | shares compounds with TRPC6 inhibitor;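 active = membrane potential signal shifting up or down by more than 3 SD of buffer-only wells, on both duplicate plates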
HEK293 MPD ctr-2: parental HEK293 membrane potential modulation, confirmation, counter-screen for TRPC6 modulator project, cell-based; AID 488924, 2010; membrane potential signal change, % at 10 µM; membrane potential dye fluorescence; shares compounds with TRPC6 inhibitor; 51% of 2,400 active;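 active = membrane potential signal moves up or down beyond 5 SD from buffer-only wells, on both duplicate plates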
HEK293 MPD ctr 2-2: second counter-screen for TRPC6 modulators: effect in parental HEK293 cells. shares compounds with TRPC6 inhibitor. membrane potential dye fluorescence; after compound, maximal acetylcholine stimulation. inhibition, % at 10 µM. 14% of 2,400 active;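 active = membrane potential signal drops by more than 5 SD from the mean control signal, in both duplicate plates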;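 note: plate controls were acetylcholine ECmax control wells for no effect and buffer only wells for full effect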
TRPC4/MOR mod: TRPC4 modulation by TRPC6 hit compounds, confirmation, selectivity assay for TRPC6 modulator project, cell-based, HEK293 TRPC4/mu-opioid, membrane potential dye, mouse | shares compounds with TRPC6 inhibitor | membrane potential fluorescence | percent change from control (negative = decrease, positive = increase), % at 10 µM | 69% of 2,400 active | AID 488927, 2010;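 active = membrane potential signal moved up or down beyond 5 SD of buffer control wells, in both duplicate plates, actives on both sides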;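 note: plate controls were assay buffer wells for no effect and DAMGO maximal-effect wells for full effect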
TRPC4 ctr inh 2: second selectivity test of TRPC6 modulators against mouse TRPC4; 55% of 2,400 active; shares compounds with TRPC6 inhibitor; AID 488928; HEK293 TRPC4/mu-opioid, membrane potential dye fluorescence; stimulated with maximal-effect DAMGO; inhibition, % at 10 µM;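 active = drop in membrane potential signal beyond 5 SD of the control wells in both duplicate plates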;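 note: TRPC4 counter screen for TRPC6 hits run under conditions tuned for TRPC6 not TRPC4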
TRPC6 block conf: mouse TRPC6 channel inhibitors, confirmation, HEK293 cells, membrane potential dye, duplicate; shares compounds with TRPC6 inhibitor; ACh-evoked depolarization; inhibition, % at 10 µM; 43% of 3,300 active; AID 488960, 2010;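 active = fluorescence ratio falls more than 5 SD below the full-stimulation control mean, in both duplicate runs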;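 note: integrated fluorescence ratio of peak minus minimum over baseline after agonist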
TRPC6 act conf: mouse TRPC6 channel activators, confirmation, HEK293 cells, membrane potential dye, duplicate. 11% of 2,800 active. HEK293-TRPC6 membrane potential dye fluorescence, FDSS. shares compounds with TRPC6 inhibitor. activation, % at 10 µM;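 active = ratio signal rise beyond 5 SD above unstimulated control wells' mean, seen in both duplicate runs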;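 note: plate controls were buffer EC0 wells for no effect and acetylcholine ECmax response for full effect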
* marks the source's active call; other numbers are inactive results; i = inactive; . = no result given. In the library only some 3% were active in any assay of this set; here they are far more common.

SMILES	TRPC4 PAM	TRPC6 act	TRPC4 agonist	Kir21 block	TRPC6 inhibitor	TRPC4 inh	TRPC6 block conf	TRPC6 act conf	others
CCOC(=O)c1ccc(NC(=O)CC2COc3ccccc3O2)cc1 (stereo not drawn)	i	i	i	-1.1	-7.4*	i	i	i	TRPC4 sel inh 2=i;TRPC4 spec=i;HEK293 MPD ctr 2-1=i;HEK293 MPD ctr-1=i
Cc1ccc2nc3c(c(N)c2c1)CCN3c1ccccc1	i	i	i	-1.8	i	i	.	.
CC(CCc1ccccc1)NCc1cccc2ccccc12 (stereo not drawn)	i	i	i	-9.7*	-7.4*	i	67%*	.	TRPC4 sel inh 2=i;TRPC4 spec=32%*;HEK293 MPD ctr 2-1=i;HEK293 MPD ctr-1=15%*
C(=N\Nc1cc(N2CCCCC2)ncn1)/c1ccco1	i	i	i	0.27	i	i	.	.
CCCc1nc(NCc2ccccc2)c(C#N)c2c1CCCC2	i	i	i	0.7	i	i	.	.
Cc1nc(N2CCN(C)CC2)c2sc(=S)n(-c3ccccc3)c2n1	i	i	i	-0.8	i	i	.	.
Cc1ccc(C(C#N)c2ccc(C(=O)c3ccc(F)cc3)cc2)cc1 (stereo not drawn)	i	i	i	0.72	i	i	.	.
